High-throughput results deposited in PubChem BioAssay by The Scripps Research Institute Molecular Screening Center.
HTRA1 inhibitor = HTRA1 serine protease inhibitors, primary screen, biochemical, fluorescence polarization, HTS. AID 504803, 2011. hit rate 0.5% among 340,000. inhibition, % at 5.96 µM. recombinant HTRA1, FP-rhodamine activity-based probe; in the data active means inhibition above about 36%
Target sequence (Q92743 whole entry, looked up): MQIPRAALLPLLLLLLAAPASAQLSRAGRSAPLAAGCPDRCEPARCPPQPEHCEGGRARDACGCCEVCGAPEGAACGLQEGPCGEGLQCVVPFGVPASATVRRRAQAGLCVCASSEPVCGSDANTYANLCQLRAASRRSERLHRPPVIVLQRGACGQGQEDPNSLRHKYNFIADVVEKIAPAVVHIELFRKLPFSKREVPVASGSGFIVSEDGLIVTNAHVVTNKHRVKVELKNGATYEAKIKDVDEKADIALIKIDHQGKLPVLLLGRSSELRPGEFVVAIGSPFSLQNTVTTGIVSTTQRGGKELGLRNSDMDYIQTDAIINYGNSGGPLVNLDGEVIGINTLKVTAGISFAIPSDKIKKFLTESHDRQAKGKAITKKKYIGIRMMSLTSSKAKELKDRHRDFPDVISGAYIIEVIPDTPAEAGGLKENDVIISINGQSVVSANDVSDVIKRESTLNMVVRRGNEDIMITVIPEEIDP
DDE Tn7 FP inh = inhibitors of Tn7 peptide binding to fibrin DD(E), primary screen, biochemical, fluorescence polarization, human fibrin, Tn7 probe | FP displacement of FITC-Tn7 peptide from fibrin DD(E); 0% = median of compound wells per plate | inhibition, % at 8.3 µM | hit rate 0.13% among 370,000 | AID 720508, 2013;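 active means inhibition above the mean of compounds falling within the control limits plus 3 SD of them, cut at about 14% in these data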
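Assay system: human fibrin DD(E) protein / Input: 2 µM fibrin DD(E) / Benchmarks: high control of 10 µM Aha-Tn7 peptide / Measured by: fluorescence polarization of the labelled Tn7 tracer / Medium: Tris buffer with calcium and detergent, pH 7.8 / Timing: 10 min compound pre-incubation, 3 h probe incubation at room temperature / Repeats: one replicate per compound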
mABHD4 FP = ABHD4 inhibitors, primary screen, biochemical, fluorescence polarization, mouse; hit rate 0.54% among 370,000; purified mABHD4, FP-Rh probe fluorescence polarization; AID 720543, 2013; inhibition, % at 8.92 µM; (Lyso)-N-acylphosphatidylethanolamine lipase (Mus musculus), Q8VD66;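 active means inhibition exceeding the mean over every tested compound plus 3 SD, cut at about 30% in these data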
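System: mouse ABHD4 enzyme, wild type / Medium: HEPES pH 7.0, NaCl, Pluronic buffer / Reagent: FP-Rh activity-based fluorescent probe / Control set: S159A mutant high control, sample median low control / Detection: fluorescence polarization with parallel and perpendicular emission, 525/598 nm / Schedule: 45 min + 60 min at 25 °C / Compound dosing: 8.92 µM, single dose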
Tn6 DDE FP = inhibitors of Tn6 peptide binding to fibrin DD(E), primary screen, biochemical, fluorescence polarization, human fibrin, Tn6 probe. inhibition, % at 8.3 µM. hit rate 0.21% among 370,000. Fibrinogen beta chain (Homo sapiens), P02675. AID 720509, 2013. Fibrin DD(E) TRITC-Tn6 fluorescence polarization displacement;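 active means inhibition above a per-campaign cutoff: mean of compounds within control limits plus 3 SD, cut at about 15% in these data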
TCR CD3 inh = inhibitors of human TCR-CD3 interaction, primary screen, biochemical, fluorescence, TAMRA-labeled TCR probe; T-cell receptor (TCR); AID 651800, 2012; inhibition, % at 9.4 µM; hit rate 0.37% among 360,000;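 further: recombinant mutant TCR 2C K166C tagged with TAMRA read by polarization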
BSA TAMRA ctr = compounds interfering with TAMRA-BSA probe, counter-screen for TCR-CD3 interaction inhibitor project, biochemical, fluorescence, TAMRA-labeled BSA; inhibition, % at 9.4 µM; hit rate 10% among 1,200; shares compounds with TCR CD3 inh; TAMRA-labeled BSA probe fluorescence counterscreen; in the data active means inhibition above about 23%
TCR-CD3 inh conf = TCR-CD3 interaction inhibitors, retest, confirmation, biochemical, fluorescence, TAMRA-labeled TCR probe | inhibition, % at 9.4 µM | shares compounds with TCR CD3 inh | AID 652036, 2013 | hit rate 48% among 1,200 | TAMRA-labeled TCR probe fluorescence binding assay
A number is an active result. Sampled rows, rich in hits. Any-hit rate of the full collection: about 1.3%. Unless noted, no stated cut-off is given here; in the data, active means inhibition above about 19%; inactive means the rest.

Screening CN(C)S(=O)(=O)c1cccc(NC(=O)COC(=O)c2cc(-c3cccc(Br)c3)nc3ccccc23)c1 returned HTRA1 inhibitor inactive, DDE Tn7 FP inh inactive, mABHD4 FP inactive, Tn6 DDE FP inactive, TCR CD3 inh 83, BSA TAMRA ctr inactive and TCR-CD3 inh conf 56.
Cc1ccc(S(=O)(=O)Nc2ccc(N3CCOCC3)cc2)cc1[N+](=O)[O-] was read as HTRA1 inhibitor inactive, DDE Tn7 FP inh inactive, mABHD4 FP inactive, Tn6 DDE FP inactive and TCR CD3 inh inactive.
For COc1ccc(C(=O)N/N=C\c2ccc(OC)c(COc3ccccc3Br)c2)c(OC)c1 the results were HTRA1 inhibitor inactive, DDE Tn7 FP inh inactive, mABHD4 FP inactive, Tn6 DDE FP inactive, TCR CD3 inh 26.1, BSA TAMRA ctr inactive and TCR-CD3 inh conf 32.0.
For CCOC(=O)C1=C(C)N(C)C(=O)NC1c1ccccc1OC (stereo unspecified) the results were HTRA1 inhibitor inactive, DDE Tn7 FP inh inactive, mABHD4 FP inactive, Tn6 DDE FP inactive and TCR CD3 inh inactive.
Screening Cc1ccc(S(=O)(=O)N2CCN(C(=O)CCC(=O)NCCc3ccc(S(N)(=O)=O)cc3)CC2)c(C)c1 returned HTRA1 inhibitor inactive, DDE Tn7 FP inh inactive, mABHD4 FP inactive, Tn6 DDE FP inactive and TCR CD3 inh inactive.
`CC(=O)OCCn1c2nc(=O)[nH]c(=O)c-2nc2cc(C)c(C)cc21` gave HTRA1 inhibitor inactive, DDE Tn7 FP inh inactive, mABHD4 FP inactive, Tn6 DDE FP inactive, TCR CD3 inh 37, BSA TAMRA ctr 51 and TCR-CD3 inh conf 34.
CC(=O)Nc1cccc(NC(=O)COc2ccccc2C)c1 was read as HTRA1 inhibitor inactive, DDE Tn7 FP inh inactive, mABHD4 FP inactive, Tn6 DDE FP inactive, TCR CD3 inh 21, BSA TAMRA ctr inactive and TCR-CD3 inh conf inactive.
Screening Cc1cc(C(=O)O)ccc1-c1ccc(/C=C2\NC(=O)N(Cc3ccccc3Cl)C2=O)o1 returned HTRA1 inhibitor inactive.
N=c1c(C(=O)NC2CCCC2)cc2c(=O)n3ccccc3nc2n1CCCN1CCOCC1 was read as HTRA1 inhibitor inactive, DDE Tn7 FP inh inactive, mABHD4 FP inactive, Tn6 DDE FP inactive and TCR CD3 inh inactive.
Screening O=C(O)C1CC=CCC1C(=O)N1CCN(c2nc(-c3ccccc3Cl)c3cc(Br)ccc3n2)CC1 (stereo unspecified) returned HTRA1 inhibitor inactive, DDE Tn7 FP inh inactive, mABHD4 FP inactive, Tn6 DDE FP inactive, TCR CD3 inh 52, BSA TAMRA ctr inactive and TCR-CD3 inh conf inactive.
Screening NC(=O)NCc1ccccc1Cl returned HTRA1 inhibitor inactive, DDE Tn7 FP inh inactive, mABHD4 FP inactive, Tn6 DDE FP inactive and TCR CD3 inh inactive.
Screening O=C(Cc1csc(N2CCOCC2)n1)N/N=C/c1ccc(O)c(O)c1O returned HTRA1 inhibitor inactive, DDE Tn7 FP inh inactive, mABHD4 FP inactive, Tn6 DDE FP inactive, TCR CD3 inh 41, BSA TAMRA ctr inactive and TCR-CD3 inh conf inactive.
`Cc1ccc(S(=O)(=O)N2CCC(C(=O)NNC(=O)c3ccccc3O)CC2)cc1C` gave HTRA1 inhibitor inactive, DDE Tn7 FP inh inactive, mABHD4 FP inactive, Tn6 DDE FP inactive, TCR CD3 inh 41, BSA TAMRA ctr inactive and TCR-CD3 inh conf 32.
For CCC(=O)N(Cc1cc2c(C)ccc(C)c2[nH]c1=O)C1CCCCC1 the results were HTRA1 inhibitor inactive, DDE Tn7 FP inh inactive, mABHD4 FP inactive, Tn6 DDE FP inactive, TCR CD3 inh 29, BSA TAMRA ctr inactive and TCR-CD3 inh conf inactive.
`O=C(O)c1ccc(-n2cccc2/C=N\NC(=O)c2cc3cc(Br)ccc3o2)cc1` gave HTRA1 inhibitor inactive, DDE Tn7 FP inh inactive, mABHD4 FP inactive, Tn6 DDE FP inactive, TCR CD3 inh 29, BSA TAMRA ctr inactive and TCR-CD3 inh conf 37.
COc1cc(/C=N/NC(=O)C2(O)c3ccccc3-c3ccccc32)ccc1O was read as HTRA1 inhibitor inactive, DDE Tn7 FP inh inactive, mABHD4 FP inactive, Tn6 DDE FP inactive and TCR CD3 inh inactive.
